Series [1] concerns the target Translocator protein (Rattus norvegicus, UniProt P16257). Description: Displacement of [3H]PK11195 from PBR receptor in Wistar rat heart homogenates. Type of series: tissue-based. In a few lines:
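Competition binding against [³H]PK11195 in homogenised rat heart tissue.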

The nature of series [2]: Octanol-water partition coefficient, log P of the compound by reversed phase liquid chromatography. Type of series: physicochemical.
The nature of series [3]: Ratio of drug uptake in Wistar rat brain to Wistar rat striatum after 30 mins. To be noted: in vivo, 0.5 h.
Series [4] deals with Striatum. Description: Ratio of drug uptake in Wistar rat striatum after 2 mins to Wistar rat striatum after 30 mins. Type of series: ADME, tissue-based. To be noted: in vivo. In a few lines: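 Biodistribution of ¹⁸F-compounds in naïve Wistar rats (n = 3). Regional brain uptake was measured as % id/g at 2 and 30 min post-injection. Ratios were taken between regions, olfactory bulb:striatum at 30 min, and between times, 2:30 min.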

Series [5] in a line: Metabolic stability in Wistar rat plasma after 15 mins by HPLC analysis. To be noted: read-out: Stability. Type of series: ADME, cell-free. In outline: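 Radiolabelled compound was incubated in plasma at 37 °C for 15 min. Chiral HPLC analysis then gave the percentage of the active enantiomer that remained.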
Series [6] can be described thus: Metabolic stability in Wistar rat brain assessed as remaining parent compound after 30 mins by HPLC analysis. To be noted: read-out: Stability. Type of series: ADME, tissue-based. In a few lines:
(§1)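 ¹⁸F-labelled compounds given to naïve Wistar rats (n = 1). Brain extracts were taken at 10, 30 and 60 min post-injection and analysed by HPLC. The read-out is % parent.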

Series [7] can be described thus: Metabolic stability in Wistar rat brain assessed as remaining parent compound after 10 mins by HPLC analysis. Type of series: ADME, tissue-based. To be noted: read-out: Stability. In outline:
as §1

A short description of series [8]: Metabolic stability in Wistar rat brain assessed as remaining parent compound after 60 mins by HPLC analysis. Type of series: ADME, tissue-based. To be noted: read-out: Stability. In a few lines: as §1

Sequence of Translocator protein (P16257 whole entry, looked up): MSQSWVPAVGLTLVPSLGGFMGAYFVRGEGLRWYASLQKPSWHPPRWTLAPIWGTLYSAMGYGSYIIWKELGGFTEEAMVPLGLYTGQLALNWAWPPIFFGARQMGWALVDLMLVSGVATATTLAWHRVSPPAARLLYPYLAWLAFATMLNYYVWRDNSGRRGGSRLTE

In general, Ki refers to the equilibrium dissociation constant of an inhibitor or competing ligand from its target. A high value points to a looser hold on the target. In the case of `CCN(CC)C(=O)C1Sc2ccccc2-c2[nH]c3ccccc3c21` (racemic), in series [1], the Ki worked out at 0.76 nM.
Broadly, the logP is a log measure of how a compound divides between an organic and an aqueous phase. Low values mean lower lipophilicity, high ones higher lipophilicity. Compound `CCN(CC)C(=O)C1Cc2ccccc2-c2c1c1ccccc1n2CCF` (racemic) registered a Ki in series [1] of 1.13 nM. The compound further came in with a logP in series [2] of 3.69.
`CCN(CC)C(=O)C1c2ccccc2-c2[nH]c3ccccc3c21` (racemic) returned a Ki in series [1] of 0.8 nM. For the same compound, the Ratio in series [3] is 1; in series [4] it was 5.8.
Take `CCN(CC)C(=O)C1Sc2ccccc2-c2c1c1cccc(OC)c1n2CCF` (racemic): the Ki in series [1] stood at 0.93 nM. Besides, the Ratio in series [3] is reported as 2; in series [4], 5. Moreover, the logP in series [2] came out at 3.85.
In series [1], `CCN(CC)C(=O)C1Sc2ccccc2-c2c1c1ccccc1n2CCF` (single isomer, unassigned; form 2) showed a Ki of 0.22 nM. For the same compound, the remaining at 0.25 h in series [5] amounted to 83%.
In the case of `CCN(CC)C(=O)C1Sc2ccccc2-c2c1c1ccccc1n2CCF` (racemic), the remaining at 0.5 h in series [6] was found to be 95%. Besides, the Ratio in series [3] worked out at 1.42; in series [4], 2.16. For the same compound, in series [7], the remaining at 10 min turned out to be 99%. In series [2], this compound registered a logP of 3.76.
Take `CCN(CC)C(=O)C1Sc2ccccc2-c2c1c1ccccc1n2CCF` (single isomer, unassigned; form 1): the Ki in series [1] was 5.24 nM.
With `CCN(CC)C(=O)C1Sc2ccccc2-c2c1c1ccccc1n2CCCCF` (racemic), the Ki in series [1] turned out to be 0.52 nM.
`CCN(CC)C(=O)C1c2c(n(CCF)c3ccccc23)-c2ccccc2S1(=O)=O` (racemic) had a Ki in series [1] of 8.79 nM. The Ratio in series [3] stood at 2.13; in series [4], 1.75. Besides, the logP in series [2] turned out to be 3.
As to `CCN(CC)C(=O)C1Sc2ccc(F)cc2-c2c1c1ccccc1n2CCF` (racemic), in series [1], the Ki worked out at 0.39 nM. Besides, the Ratio in series [3] came out at 1.37; in series [4], 2.11. In addition, the logP in series [2] turned out to be 3.84.
In series [2], `CCN(CC)C(=O)C1Sc2c(F)cccc2-c2c1c1ccccc1n2CCF` (racemic) showed a logP of 3.79.
For the compound `CCN(CC)C(=O)CC1c2cc(OC)ccc2-c2c1c1ccccc1n2CCF` (racemic), in series [1], the Ki is 154 nM.
`CCN(CC)C(=O)C1Sc2c(OC)cccc2-c2c1c1ccccc1n2CCF` (racemic) gave a Ki in series [1] of 0.33 nM. In addition, the Ratio in series [3] turned out to be 1.53; in series [4] it was 1.07. For the same compound, the logP in series [2] worked out at 3.67.
Compound `CCN(CC)C(=O)C1Sc2ccccc2-c2[nH]c3ccc(NC(C)=O)cc3c21` (racemic) displayed a Ki in series [1] of 59.2 nM.
On to `CCN(CC)C(=O)C1Sc2cc(F)ccc2-c2c1c1ccccc1n2CCF` (racemic), for which the logP in series [2] was found to be 3.87.
Take `CCN(CC)C(=O)C1Sc2ccccc2-c2c1c1cc(OC)ccc1n2CCF` (single isomer, unassigned; form 2): in series [1], affinity was put at a Ki of 0.29 nM.
In turn, `CCN(CC)C(=O)C1Sc2cccc(OC)c2-c2c1c1ccccc1n2CCF` (racemic) displayed a Ki in series [1] of 1.07 nM. Further, the Ratio in series [3] stood at 1.78; in series [4], 3. This compound gave a logP in series [2] of 3.67.
As for `CCN(CC)C(=O)C1Sc2cc(N(CCF)C(C)=O)ccc2-c2c1c1ccccc1n2CCF` (racemic), the Ki in series [1] amounted to 1.35 nM. The same compound registered a logP in series [2] of 3.13.
In series [1], `CCN(CC)C(=O)C1(C)Sc2ccccc2-c2c1c1ccccc1n2CCF` (single isomer, unassigned; form 2) registered a Ki of 16.8 nM.
`CCN(CCF)C(=O)c1sc2ccccc2c2nc3ccccc3c1-2` displayed a Ki in series [1] of 297 nM.
Compound `CCN(CC)C(=O)C1Sc2ccccc2-c2c1c1ccccc1n2CCCF` (racemic) registered a Ki in series [1] of 0.36 nM.
`CCN(CC)C(=O)C1Sc2ccccc2-c2c1c1cc(OC(F)(F)F)ccc1n2CCF` (racemic) returned a Ki in series [1] of 0.26 nM. Also, the values for the Ratio in series [3] and in series [4] were 1.46 and 1.29, respectively. This compound also returned a logP in series [2] of 4.03.
Turning to `CCN(CC)C(=O)C1(C)c2c(n(CCF)c3ccccc23)-c2ccccc2S1(=O)=O` (racemic), the Ki in series [1] was 410 nM. Besides, in series [2], the logP is 3.1.
Turning to `[3H]C([3H])([3H])N(C(=O)c1cc2ccccc2c(-c2ccccc2Cl)n1)C(C)CC` (stereo not drawn), in series [6], the remaining at 0.5 h was determined as 100%. Besides, in series [8], the remaining at 1 h came to 100%. For the same compound, the remaining at 10 min in series [7] stood at 100%.
As to `CCN(CC)C(=O)C1Sc2ccccc2-c2c1c1ccc(OC)cc1n2CCF` (racemic), in series [6], the remaining at 0.5 h was 98%. In series [1], this compound yielded a Ki of 0.4 nM. The Ratio came out at 3.5 in series [3] and 4.75 in series [4]. Further, the remaining at 1 h in series [8] was 98%. For the same compound, the remaining at 10 min in series [7] was determined as 99%. In series [2], this compound registered a logP of 3.82.
Compound `CCN(CC)C(=O)C1Sc2cc(O)ccc2-c2c1c1ccccc1n2CCF` (racemic) registered a Ki in series [1] of 0.33 nM. The Ratio is recorded as 1.44 in series [3] and 1.11 in series [4]. Also, the logP in series [2] is 2.7.
On the same counts, the results for `CCN(CC)C(=O)C1Sc2ccccc2-c2c1c1cc(C#N)ccc1n2CCF` (racemic) are 0.19 nM, 1.93, 2.23 and 3.6.
In the case of `CCN(CC)C(=O)C1(C)Sc2ccccc2-c2c1c1ccccc1n2CCF` (racemic), in series [1], the Ki came to 13.1 nM. Further, the Ratio in series [3] amounted to 0.88; in series [4], 2.75. Moreover, the logP in series [2] was determined as 4.
In series [1], `CCOc1ccc2c(c1)c1c(n2CCF)-c2ccccc2SC1C(=O)N(CC)CC` (racemic) returned a Ki of 0.52 nM. In addition, the Ratio was determined as 2.67 in series [3] and 2.89 in series [4]. Moreover, in series [2], the logP is 3.88.
Taken in the same sequence, the figures for `CCN(CC)C(=O)C1Sc2ccccc2-c2c1c1cc(Cl)ccc1n2CCF` (racemic) were 0.23 nM, 1.57, 1.29 and 4.17.
In turn, `CCN(CC)C(=O)C1Sc2ccc(OC)cc2-c2c1c1ccccc1n2CCF` (racemic) had a Ki in series [1] of 0.3 nM. The results for the Ratio in series [3] and in series [4] were 1.37 and 1.42, respectively. This compound displayed a logP in series [2] of 3.65.
In the case of `CCN(CC)C(=O)C1Sc2ccc(O)cc2-c2c1c1ccccc1n2CCF` (racemic), in series [1], the affinity corresponds to a Ki of 0.55 nM. The Ratio was 1.25 in series [3] and 0.75 in series [4].
With `CCN(CC)C(=O)C1Sc2ccccc2-c2c1c1ccccc1n2Cc1cn(CCF)nn1` (racemic), the Ki in series [1] came out at 63.6 nM.
Compound `CCN(CC)C(=O)C1Sc2ccccc2-c2c1c1cccnc1n2CCF` (racemic) displayed a Ki in series [1] of 3.92 nM. For the same compound, the logP in series [2] is 3.12.
As for `CCN(CC)C(=O)C1Sc2ccccc2-c2c1c1cc(C)ccc1n2CCF` (racemic), the Ki in series [1] was 0.34 nM. Besides, the Ratio in series [3] was 1.73; in series [4], 2. For the same compound, in series [2], the logP was found to be 3.96.
As for `CCN(CC)C(=O)C1Sc2ccccc2-c2c1c1cc(OC)ccc1n2CCF` (racemic), the remaining at 0.5 h in series [6] came out at 97%. In addition, the remaining at 1 h in series [8] worked out at 96%. Besides, the remaining at 10 min in series [7] was 98%. The Ratio in series [4] was found to be 1.73. For the same compound, the logP in series [2] was found to be 3.77.
`CCN(CC)C(=O)C1Sc2ccccc2-c2c1c1c(OC)cccc1n2CCF` (racemic): in series [1], affinity was put at a Ki of 1.09 nM. For the same compound, the Ratio is reported as 2.42 in series [3] and 2 in series [4].
With `CCN(CC)C(=O)C1Sc2ccccc2-c2c1c1cc(Br)ccc1n2CCF` (racemic), the Ki in series [1] was determined as 0.47 nM. Further, the Ratio in series [3] worked out at 1.35; in series [4], 1.53. For the same compound, the logP in series [2] was found to be 4.23.
In turn, `CCN(CC)C(=O)C1Sc2cc(OC)ccc2-c2c1c1ccccc1n2CCF` (racemic) had an inhibition constant Ki in series [1] of 0.3 nM. For the same compound, the Ratio in series [3] is 1.4; in series [4], 1.17. Further, the logP in series [2] was 3.91.
On the same counts, the results for `CCN(CC)C(=O)C1Sc2ccccc2-c2c1c1cc(F)ccc1n2CCF` (racemic) are 0.49 nM, 1.16, 1.6 and 3.85.
`CCN(CC)C(=O)C1Sc2ccccc2-c2c1c1cc(OC)ccc1n2CCF` (single isomer, unassigned; form 1) returned a Ki in series [1] of 1.17 nM.
`CCN(CC)C(=O)C1(C)Sc2ccccc2-c2c1c1ccccc1n2CCF` (single isomer, unassigned; form 1) returned a Ki in series [1] of 30.2 nM.
In the case of `CCN(CC)C(=O)C1Sc2cc(OCCF)ccc2-c2c1c1ccccc1n2C` (racemic), in series [1], the Ki is 0.35 nM.
For `CCN(CC)C(=O)C1Sc2ccccc2-c2c1c1cc(O)ccc1n2CCF` (racemic), the Ki in series [1] is 19 nM. The Ratio in series [3] came out at 1; in series [4], 1.33. Moreover, the logP in series [2] came to 3.19.
In the case of `CCN(CC)C(=O)C1Sc2ccccc2-c2c1c1ccc(OC)nc1n2CCF` (racemic), the Ki in series [1] was 8.44 nM. The Ratio in series [3] is 2.11; in series [4], 4.67. The compound further returned a logP in series [2] of 3.87.
Turning to `CCN(CC)C(=O)C1Sc2cc(NC(C)=O)ccc2-c2c1c1ccccc1n2CCF` (racemic), the Ki in series [1] stood at 0.39 nM. The compound further came in with a logP in series [2] of 3.15.

(Values after ChEMBL document CHEMBL2375274, “Exploration of the structure-activity relationship of a novel tetracyclic class of TSPO ligands-potential novel positron emitting tomography imaging agents” (Bioorg Med Chem Lett, 2013).)
